Reference: ChEMBL document CHEMBL1128208, “(3SR,4aRS,6SR,8aRS)-6-(1H-tetrazol-5-yl)decahydroisoquinoline-3-carboxylic acid, a novel, competitive, systemically active NMDA and AMPA receptor antagonist” (J Med Chem, 1995)
Several values for one entry are separate records, joined by “and”; a condition that tells them apart may be missing. Equal values may be shown once.

Assays:
[1] = Compound was evaluated for high binding affinity towards glycine site on the NMDA receptor; parameters: species or system Rattus norvegicus
Rattus norvegicus [2] = species: Rattus norvegicus; assay: Compound was evaluated against compound induced depolarization of NMDA receptor in rat cortical slice preparation; format: functional
In short: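 Cortical slice preparation in which depolarization was induced by 40 μM NMDA. Antagonism was measured as inhibition of this depolarization, and […].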

[3] = biological target: Glutamate receptor ionotropic AMPA (Homo sapiens, UniProt P42261+P42262+P42263+P48058); assay: Binding affinity against Ionotropic glutamate receptor AMPA using [3H]AMPA as a radioligand; format: protein-complex assay
Xenopus sp. [4] = species: Xenopus sp.; assay: Compound was evaluated for blocking of depolarization induced by 30 uM AMPA in xenopus oocytes injected with rat brain m-RNA; format: functional, frog
Xenopus sp. [5] = species: Xenopus sp.; assay: Compound was evaluated for blocking of depolarization induced by 30 uM NMDA in xenopus oocytes injected with rat brain m-RNA
Rattus norvegicus [6] = species: Rattus norvegicus; assay: Inhibitory activity against compound induced depolarization of NMDA receptor in rat cortical slice preparation; format: functional
In short: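 Cortical slice preparation. Depolarizations evoked by 40 μM NMDA; the value is the IC50 for inhibition of the NMDA response.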

Rattus norvegicus [7] = species: Rattus norvegicus; assay: Inhibitory activity against compound induced depolarization of AMPA receptor in rat cortical slice preparation; format: functional
In short: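 Cortical slice preparation. Depolarizations evoked by 40 μM AMPA or 40 μM quisqualic acid (QUIS); the value is the IC50 for inhibition of the agonist response.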

Glutamate NMDA receptor = assay: Binding affinity against NMDA receptor using [3H]-CGS- 19755 as a radioligand in rat
In short: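 Displacement of the selective NMDA-site radioligand [3H]CGS 19755. Run in triplicate unless otherwise indicated; IC50 reported.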

Rattus norvegicus [8] = species: Rattus norvegicus; assay: Inhibitory activity against compound induced depolarization of Kainic acid receptor in rat cortical slice preparation; format: functional
In short: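 Cortical slice depolarizations evoked by 10 μM kainic acid. Test compound at concentrations up to 100 μM; the value is the IC50 for inhibition.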

[9] = biological target: Glutamate receptor ionotropic kainate; assay: Binding affinity against Ionotropic glutamate receptor kainate using [3H]-Kainic acid as a radioligand; format: protein-complex assay
In short: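 Displacement of [3H]kainic acid from kainate receptor sites. Run in triplicate unless otherwise indicated; IC50 reported.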

[10] = Binding affinity towards glycine site on the NMDA receptor was determined; parameters: species or system Rattus norvegicus

| Compound | IC50 (Rattus norvegicus [6]; Rattus norvegicus) [µM] | IC50 [3] [µM] | IC50 (Rattus norvegicus [7]; Rattus norvegicus) [µM] | IC50 (Glutamate NMDA receptor) [µM] | IC50 (Rattus norvegicus [8]) [µM] | IC50 [9] [µM] | IC50 (Rattus norvegicus [6]) [µM] | IC50 (Rattus norvegicus [7]) [µM] | also measured |
| --- | --- | --- | --- | --- | --- | --- | --- | --- | --- |
| O=C1Nc2cc(Cl)ccc2CC1[N+](=O)[O-] (centres undefined) |  |  |  |  |  |  |  |  | IC50 [1]: 0.41 µM; KbS (Rattus norvegicus [2]): 6.7 µM and 9.2 µM |
| O=[N+]([O-])c1ccc2cc(NS(=O)(=O)C(F)(F)F)c(O)nc2c1 |  |  |  |  |  |  |  |  | Ki [3]: 0.6 µM; Ki (Xenopus sp. [4]): 0.37 µM; Ki (Xenopus sp. [5]): 0.62 µM |
| O=C(O)[C@H]1CC[C@H]2CN[C@H](C(=O)O)C[C@H]2C1 (racemic) | > 100 | > 100 | > 100 | > 100 | > 100 |  |  |  |  |
| O=C(O)[C@@H]1C[C@H]2C[C@@H](c3nnn[nH]3)CC[C@H]2CN1 (racemic) |  | 12.8 |  | 1.6 | > 100 | 31.8 | 7.5 | 40.9 |  |
| O=C(O)[C@@H]1C[C@H]2C[C@H](c3nnn[nH]3)CC[C@H]2CN1 (racemic) | 65 | > 100 | > 100 | 38.4 |  | > 100 |  |  |  |
| O=C(O)[C@@H]1C[C@H]2C[C@@H](Cc3nnn[nH]3)CC[C@H]2CN1 (racemic) | 1.4 | 84.5 | > 100 | 0.82 | > 100 | > 100 |  |  |  |
| O=C(O)[C@@H]1C[C@H]2C[C@@H](CCc3nn[nH]n3)CC[C@H]2CN1 (racemic) [TEZAMPANEL ANHYDROUS] | 61.3 |  | 6 | 26.4 | 31.7 | 247 |  |  |  |
| O=C(O)[C@@H]1C[C@H]2C[C@@H](c3nnn[nH]3)CC[C@H]2CN1 (stereo in doubt; (+)-6) |  | > 100 |  | > 100 |  | > 100 | > 100 | > 100 |  |
| O=C(O)[C@@H]1C[C@H]2C[C@@H](c3nnn[nH]3)CC[C@H]2CN1 (stereo in doubt; (-)-6) |  | 5.7 |  | 1 |  | 21 | 4.1 | 13.2 |  |
| O=[N+]([O-])c1cc2nc(O)c(O)nc2cc1[N+](=O)[O-] [DNQX] |  |  |  |  |  |  |  |  | Ki [3]: 0.36 µM; Ki [10]: 0.39 µM |
